From ChEMBL document CHEMBL4715748, “Synthesis and biological investigation of new equatorial (β) stereoisomers of 3-aminotropane arylamides with atypical antipsychotic profile” (Bioorg Med Chem, 2016)

Columns and labels:
[1] = Metabolic stability in pooled human liver microsomes assessed as parent compound remaining at 2.5 uM incubated for 45 mins in presence of NADPH by LC-MS analysis; format: ADME, Microsome; settings: read-out: Stabilty
Procedure, shortened: (§1)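 Compound at 2.5 μM (added from 100 μM stock in 50/50 acetonitrile/water) with 1 mg/mL pooled human liver microsomes and 250 μM NADPH in 0.1 M potassium phosphate pH 7.4 at 37 °C after 5-min preincubation. Sampled at 5, 10, 15, 30, 45 min into ice-cold acetonitrile with atropine internal standard; parent quantified by LC-MS (ESI+, [M+H]+); no-NADPH controls; half-time derived.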

Mus musculus [2] = assay: Effect on 8-OH-DPAT-induced hypothermia in Swiss albino mouse assessed as change in rectal body temperature at 10 mg/kg, ip pretreated with compound for 45 mins followed by 8-OH-DPAT challenge and measured after 45 min by thermometer (reference value: -1.04 to -0.78 degreeC); format: functional, organism-based; settings: time 90.0 min
D(2) dopamine receptor = D(2) dopamine receptor (Rattus norvegicus, UniProt P61169); assay: Displacement of [3H] Spiperone from rat striatum dopamine D2 receptor measured after 30 mins by liquid scintillation counter method
Chain of D(2) dopamine receptor (P61169 whole entry): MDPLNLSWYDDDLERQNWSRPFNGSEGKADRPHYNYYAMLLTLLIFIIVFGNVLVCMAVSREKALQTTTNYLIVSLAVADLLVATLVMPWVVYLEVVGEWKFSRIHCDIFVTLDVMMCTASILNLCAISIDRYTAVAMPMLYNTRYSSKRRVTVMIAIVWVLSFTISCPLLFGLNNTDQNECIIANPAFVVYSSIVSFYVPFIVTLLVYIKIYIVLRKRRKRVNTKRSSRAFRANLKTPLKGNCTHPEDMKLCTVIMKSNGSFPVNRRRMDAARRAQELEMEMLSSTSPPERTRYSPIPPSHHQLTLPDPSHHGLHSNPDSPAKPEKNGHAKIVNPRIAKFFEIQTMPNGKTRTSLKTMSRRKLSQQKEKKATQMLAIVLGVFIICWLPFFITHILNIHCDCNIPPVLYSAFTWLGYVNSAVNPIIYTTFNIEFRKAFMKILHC
Procedure, shortened: (§2)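 Competition binding in rat brain tissue membranes against D2, 5-HT1A and 5-HT2A sites; Ki reported as mean ± S.E.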

[3] = Effect on body temperature in Swiss Albino mouse assessed as rectal body temperature at 20 mg/kg, ip measured after 120 mins by thermometer (reference value: 0.15 to 1.11 degreeC); format: ADME, organism-based; settings: in vivo, 2 h
Mus musculus [4] = assay: Effect on 8-OH-DPAT-induced hypothermia in Swiss albino mouse assessed as change in rectal body temperature at 20 mg/kg, ip pretreated with compound for 45 mins followed by 8-OH-DPAT challenge and measured after 45 min by thermometer (reference value: -1.04 to -0.78 degreeC); format: functional, organism-based; settings: time 90.0 min
[5] = Effect on body temperature in Swiss Albino mouse assessed as rectal body temperature at 10 mg/kg, ip measured after 30 mins by thermometer (reference value: 0.16 to 0.33 degreeC); format: organism-based; settings: in vivo, 0.5 h
Mus musculus [6] = assay: Antipsychotic activity Swiss Albino mouse assessed as inhibition of DOI-induced head twitching by measuring number of episodes at 5 mg/kg, ip administered 30 mins prior to DOI stimulation (reference value: 19.63 to 19.88); format: functional; settings: 0.5 h
Procedure, shortened: (§3)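 Male Albino Swiss mice (24–28 g) were habituated to sawdust-lined cages 20 min before the first treatment. Compounds were suspended in 1% aqueous Tween 80 and given i.p. 30 min before (±)-DOI, 2.5 mg/kg i.p. in aqueous solution. Head twitches were counted blind over 20 min, n=8 per group, mean ± SEM, one-way ANOVA with Dunnett's test.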

[7] = target: 5-hydroxytryptamine receptor 2A (Rattus norvegicus, UniProt P14842); assay: Displacement of [3H]-ketanserin from rat cerebral cortex 5HT2A receptor measured after 20 mins by liquid scintillation counter method; procedure, shortened: as §2
Chain of 5-hydroxytryptamine receptor 2A (P14842 whole entry): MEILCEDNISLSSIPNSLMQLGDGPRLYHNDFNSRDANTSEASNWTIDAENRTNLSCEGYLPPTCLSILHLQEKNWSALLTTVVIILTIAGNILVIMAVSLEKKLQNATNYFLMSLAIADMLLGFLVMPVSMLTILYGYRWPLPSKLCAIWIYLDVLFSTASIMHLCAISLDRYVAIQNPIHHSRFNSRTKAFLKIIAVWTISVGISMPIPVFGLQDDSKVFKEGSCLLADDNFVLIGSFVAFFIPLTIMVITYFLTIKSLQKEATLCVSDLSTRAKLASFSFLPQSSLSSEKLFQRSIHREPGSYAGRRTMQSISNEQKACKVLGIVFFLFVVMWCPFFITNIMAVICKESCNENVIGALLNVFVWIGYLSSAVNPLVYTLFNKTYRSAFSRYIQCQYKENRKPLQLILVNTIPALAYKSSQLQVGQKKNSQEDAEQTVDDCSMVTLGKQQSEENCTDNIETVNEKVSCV

[8] = Effect on body temperature in Swiss Albino mouse assessed as rectal body temperature at 10 mg/kg, ip measured after 90 mins by thermometer (reference value: 0.18 to 0.63 degreeC); format: ADME, organism-based; settings: in vivo, 1.5 h
[9] = Effect on body temperature in Swiss Albino mouse assessed as rectal body temperature at 20 mg/kg, ip measured after 30 mins by thermometer (reference value: 0.16 to 0.33 degreeC); format: ADME, organism-based; settings: in vivo, 0.5 h
Mus musculus [10] = assay: Effect on 8-OH-DPAT-induced hypothermia in Swiss albino mouse assessed as change in rectal body temperature at 10 mg/kg, ip pretreated with compound for 45 mins followed by 8-OH-DPAT challenge and measured after 60 min by thermometer (reference value: -0.66 to -0.5 degreeC); format: functional, organism-based; settings: time 105.0 min
[11] = Effect on 8-OH-DPAT-induced lower lip retraction in Wistar rat at 20 mg/kg, ip pretreated with compound for 45 mins followed by 8-OH-DPAT challenge and measured after 15 mins (reference value: 2.7 to 2.8); format: functional; settings: time 60 min, 1 h
Mus musculus [12] = assay: Effect on 8-OH-DPAT-induced hypothermia in Swiss albino mouse assessed as change in rectal body temperature at 10 mg/kg, ip pretreated with compound for 45 mins followed by 8-OH-DPAT challenge and measured after 15 min by thermometer (reference value: -1.82 to -1.66 degreeC); format: functional, organism-based; settings: time 60.0 min
[13] = Effect on 8-OH-DPAT-induced lower lip retraction in Wistar rat at 10 mg/kg, ip pretreated with compound for 45 mins followed by 8-OH-DPAT challenge and measured after 15 mins (reference value: 2.7 to 2.8); format: functional; settings: time 60 min, 1 h
[14] = Effect on body temperature in Swiss Albino mouse assessed as rectal body temperature at 20 mg/kg, ip measured after 90 mins by thermometer (reference value: 0.18 to 0.63 degreeC); format: ADME, organism-based; settings: in vivo, 1.5 h
Mus musculus [15] = assay: Antipsychotic activity Swiss Albino mouse assessed as inhibition of DOI-induced head twitching by measuring number of episodes at 2.5 mg/kg, ip administered 30 mins prior to DOI stimulation (reference value: 19.63 to 19.88); format: functional; settings: 0.5 h; procedure, shortened: as §3
Mus musculus [16] = assay: Effect on 8-OH-DPAT-induced hypothermia in Swiss albino mouse assessed as change in rectal body temperature at 20 mg/kg, ip pretreated with compound for 45 mins followed by 8-OH-DPAT challenge and measured after 15 min by thermometer (reference value: -1.82 to -1.66 degreeC); format: functional, organism-based; settings: time 60.0 min
[17] = target: Dopamine D2 receptor and Serotonin 2a receptor (D2 and 5HT2a) (Rattus norvegicus) (UniProt P61169+P14842); assay: Ratio of pKi for displacement of [3H]-ketanserin from rat cerebral cortex 5HT2A receptor measured after 20 mins by liquid scintillation counter method to pKi for displacement of [3H] Spiperone from rat striatum dopamine D2 receptor measured after 30 mins by liquid scintillation counter method
Chain of Dopamine D2 receptor and Serotonin 2a receptor (D2 and 5HT2a) (Rattus norvegicus) (P14842 whole entry, looked up): as the sequence (P14842 whole entry) above
Chain of Dopamine D2 receptor and Serotonin 2a receptor (D2 and 5HT2a) (Rattus norvegicus) (P61169 whole entry, looked up): as the sequence (P61169 whole entry) above
Procedure, shortened: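 Ratio of pKi values, 5-HT2A over D2, computed from competition radioligand binding in rat brain tissue.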

Mus musculus [18] = assay: Effect on 8-OH-DPAT-induced hypothermia in Swiss albino mouse assessed as change in rectal body temperature at 20 mg/kg, ip pretreated with compound for 45 mins followed by 8-OH-DPAT challenge and measured after 60 min by thermometer (reference value: -0.66 to -0.5 degreeC); format: functional, organism-based; settings: time 105.0 min
[19] = Metabolic stability in pooled human liver microsomes at 2.5 uM measured over 45 mins in presence of NADPH by LC-MS analysis; format: ADME, Microsome; settings: 0.75 h; procedure, shortened: as §1
Mus musculus [20] = assay: Effect on 8-OH-DPAT-induced hypothermia in Swiss albino mouse assessed as change in rectal body temperature at 10 mg/kg, ip pretreated with compound for 45 mins followed by 8-OH-DPAT challenge and measured after 30 min by thermometer (reference value: -1.36 to -1.12 degreeC); format: functional, organism-based; settings: time 75.0 min
Mus musculus [21] = assay: Effect on 8-OH-DPAT-induced hypothermia in Swiss albino mouse assessed as change in rectal body temperature at 20 mg/kg, ip pretreated with compound for 45 mins followed by 8-OH-DPAT challenge and measured after 30 min by thermometer (reference value: -1.36 to -1.12 degreeC); format: functional, organism-based; settings: time 75.0 min
Mus musculus [22] = assay: Antipsychotic activity Swiss Albino mouse assessed as inhibition of DOI-induced head twitching by measuring number of episodes at 1.25 mg/kg, ip administered 30 mins prior to DOI stimulation (reference value: 19.63 to 19.88); format: functional; settings: 0.5 h; procedure, shortened: as §3

Compound	deltaT (Mus musculus [2])	Ki (D(2) dopamine receptor)	deltaT [3]	deltaT (Mus musculus [4])	deltaT [5]	Activity (Mus musculus [6])	Ki [7]	deltaT [8]	deltaT [9]	deltaT (Mus musculus [10])	Activity [11]	deltaT (Mus musculus [12])	Activity [13]	deltaT [14]	Activity (Mus musculus [15])	deltaT (Mus musculus [16])	Ratio pKi [17]	deltaT (Mus musculus [18])	deltaT (Mus musculus [20])	deltaT (Mus musculus [21])	also measured
O=C(NC1CC2CCC(C1)N2Cc1cccc(Cl)c1)c1ccc2ccccc2c1 (stereo unspecified)	-0.85 °C	3.6 nM	1 °C	-2.22 °C	0.17 °C	13.13	136 nM	0.84 °C	-0.38 °C	-0.67 °C	2.1	-1.03 °C	2.6	0.41 °C	17.25	-2.12 °C	0.81	-1.57 °C	-1.22 °C	-2.22 °C	remaining at 0.75 h, 2.5 µM [1]: > 50%; Stabilty [19]: Stable
O=C(NC1CC2CCC(C1)N2Cc1ccc(F)cc1)c1ccc2ccccc2c1 (stereo unspecified)	-0.92 °C	137 nM	0.54 °C	-1.43 °C	-0.17 °C	5	209 nM	0.44 °C	-0.33 °C	-0.73 °C	2.4	-1.55 °C	2.5	0.23 °C	5.75	-1.62 °C	0.97	-1 °C	-1.32 °C	-1.6 °C	remaining at 0.75 h, 2.5 µM [1]: > 50%; Activity (Mus musculus [22]): 12.63; Stabilty [19]: Stable
O=C(NC1CC2CCC(C1)N2Cc1cccc(F)c1)c1ccc2ccccc2c1 (stereo unspecified)	-0.97 °C	214 nM	0.81 °C	-1.53 °C	-0.17 °C	3.88	102 nM	0.47 °C	-0.36 degrees C	-0.78 °C	2.3	-1.6 °C	2.4	0.2 °C	11.38	-1.67 °C	1.05	-1.08 °C	-1.37 °C	-1.83 °C	remaining at 0.75 h, 2.5 µM [1]: > 50%; Activity (Mus musculus [22]): 2.3; Stabilty [19]: Stable
O=C(NC1CC2CCC(C1)N2Cc1cccc(Br)c1)c1ccc2ccccc2c1 (stereo unspecified)	-1 °C	11.6 nM	1.23 °C	-1.25 °C	-0.2 °C	13.88	106 nM	0.64 °C	-0.3 °C	-0.72 °C	2.5	-1.32 °C	2.4	0.36 °C	14.5	-1.42 °C	0.88	-0.58 °C	-1.62 °C	-1.37 °C	remaining at 0.75 h, 2.5 µM [1]: > 50%; Stabilty [19]: Stable
Cc1cccc(CN2C3CCC2CC(NC(=O)c2ccc4ccccc4c2)C3)c1 (stereo unspecified)	-0.48 °C	3.3 nM	0.24 °C	-2.08 °C	-0.02 °C	10	231 nM	0.35 °C	0.04 °C	-0.05 °C	2.3	-0.7 °C	2.3	0.2 °C	13	-1.9 °C	0.78	-1.5 °C	-0.97 °C	-2.08 °C	Activity (Mus musculus [22]): 15.63
